# Active and inactive are the calls of the source. The rule behind the calls is not given here.
# How the values were obtained:
# [1] = system: Jurkat; test: Inhibition of NF-kappaB-mediated TNF expression in human Jurkat T cells coexpressing GFP reporter gene at 100 uM by flow cytometry; assay type: cell-based
# Method in brief: (§1)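 Jurkat cells stably carrying GFP under an NF-κB-responsive human TNF promoter (FRT-Jurkat TNF) were treated with racemic compound (0.1% DMSO final) for 24 h. GFP was read by flow cytometry at 515 nm ([…]), gated on viable FSC/SSC cells. Inhibition is the percentage decrease in GFP versus 0.1% solvent control. Assays were run in triplicate.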
# [2] = system: Jurkat; test: Inhibition of NF-kappaB-mediated TNF expression in human Jurkat T cells coexpressing GFP reporter gene at 10 uM by flow cytometry; assay type: cell-based; method in brief: as §1
# [3] = system: Jurkat; test: Cytotoxicity against human Jurkat T cells assessed as cell death at 10 uM after 24 hrs by flow cytometry; assay type: functional
# Method in brief: (§2)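 Jurkat T cells treated 24 h with compound (final DMSO 0.1%); cell death taken as % of cells with reduced size and granularity on flow cytometric forward- vs side-scatter plot, outside gate set on major solvent-only population; viability confirmed by propidium iodide staining (570 nm, FL2). Triplicate, racemic compounds.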
# [4] = system: Jurkat; test: Induction of apoptosis in human Jurkat T cells at 100 uM after 24 hrs by flow cytometry; assay type: functional
# Method in brief: (§3)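 Jurkat T cells were treated with compound for 24 h, with DMSO-only and untreated controls, then stained with a FITC-labelled substrate for cleaved caspase-3 (NucView-488). The apoptotic fraction was the percentage of cells with increased green fluorescence by flow cytometry. Cell death, taken as reduced size and granularity on FSC/SSC, was measured in parallel. Assays were run in triplicate.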
# [5] = system: Jurkat; test: Induction of apoptosis in human Jurkat T cells at 10 uM after 24 hrs by flow cytometry; assay type: functional
# Method in brief: (§4)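 Apoptosis in Jurkat T cells after 24 h compound exposure: cells stained with FITC-labelled substrate for cleaved caspase-3 (NucView-488), % cells with increased green fluorescence counted by flow cytometry with positivity gate; solvent (0.1% DMSO) and untreated controls. Triplicate, racemic compounds; three independent experiments.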
# [6] = system: Jurkat; test: Cytotoxicity against human Jurkat T cells assessed as viable cells at 10 uM after 24 hrs by flow cytometry; assay type: functional; settings: read-out: Activity
# Method in brief: (§5)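 FRT-Jurkat TNF reporter cells were exposed to compound (racemic, 0.1% DMSO final) for 24 h and analysed by flow cytometry on FSC/SSC. Viable cells were counted as those inside the gate around the main population of solvent-only cells. Viability was confirmed by propidium iodide fluorescence at 570 nm (FL2). Assays were run in triplicate.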
# [7] = system: Jurkat; test: Cytotoxicity against human Jurkat T cells assessed as cell death at 100 uM after 24 hrs by flow cytometry; assay type: functional; method in brief: as §2
# [8] = system: Jurkat; test: Inhibition of NF-kappaB-mediated TNF expression in human Jurkat T cells coexpressing GFP reporter gene at 1 uM by flow cytometry; assay type: cell-based; method in brief: as §1
# [9] = system: Jurkat; test: Inhibition of NF-kappaB-mediated TNF expression in human Jurkat T cells coexpressing GFP reporter gene at 0.1 uM by flow cytometry; assay type: cell-based; method in brief: as §1
# [10] = system: Jurkat; test: Cytotoxicity against human Jurkat T cells assessed as viable cells at 1 uM after 24 hrs by flow cytometry; assay type: functional; settings: read-out: Activity; method in brief: as §5
# [11] = system: Jurkat; test: Cytotoxicity against human Jurkat T cells assessed as viable cells at 0.1 uM after 24 hrs by flow cytometry; assay type: functional; settings: read-out: Activity; method in brief: as §5
# [12] = system: Jurkat; test: Cytotoxicity against human Jurkat T cells assessed as cell death at 0.1 uM after 24 hrs by flow cytometry; assay type: functional; method in brief: as §2
# [13] = system: Jurkat; test: Induction of apoptosis in human Jurkat T cells at 1 uM after 24 hrs by flow cytometry; assay type: functional; method in brief: as §4
# [14] = system: Jurkat; test: Induction of apoptosis in human Jurkat T cells at 0.1 uM after 24 hrs by flow cytometry; assay type: functional; method in brief: as §3
# [15] = system: PBMC; test: Inhibition of PMA-induced TNF production in human PBMC at 10 uM by RT-PCR; assay type: functional, cell-based
# Method in brief: (§6)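 PBMCs from healthy volunteers were freshly isolated, activated, and cultured with compound or DMSO for 2 h. Endogenous TNF mRNA was quantified by reverse transcription and real-time PCR (50 cycles: 95 °C 10 s, 55 °C 15 s, 72 °C 20 s) and normalised to β-actin.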
# [16] = system: PBMC; test: Inhibition of PMA-induced TNF production in human PBMC at 1 uM by RT-PCR; assay type: functional, cell-based; method in brief: as §6
# [17] = system: PBMC; test: Cytotoxicity against human PBMC assessed as cell death at 1 to 10 uM; assay type: cell-based
smiles,measurement,setting,value
N#CCCCC#Cc1cccc2c1C(=O)N(C1CCC(=O)NC1=O)C2=O (racemic),inhibition,[1],9%
Cc1ccc(-c2cccc3c2C(=O)N(C2CCC(=O)NC2=O)C3=O)cc1 (racemic),inhibition,[1],10%
CC(C)(C)C#Cc1ccc2c(c1)C(=O)N(C1CCC(=O)NC1=O)C2=O (racemic),inhibition,[1],19%
CC(C)(O)C#Cc1ccc2c(c1)C(=O)N(C1CCC(=O)NC1=O)C2=O (racemic),inhibition,[1],20%
CC(=O)c1ccc(-c2ccc3c(c2)C(=O)N(C2CCC(=O)NC2=O)C3=O)cc1 (racemic),inhibition,[1],26%
O=C1CCC(N2C(=O)c3ccc(-c4ccc(O)cc4)cc3C2=O)C(=O)N1 (racemic),inhibition,[1],11%
Cc1ccc(-c2ccc3c(c2)C(=O)N(C2CCC(=O)NC2=O)C3=O)cc1 (racemic),inhibition,[1],14%
O=C1CCC(N2C(=O)c3cccc(-c4ccc(O)cc4)c3C2=O)C(=O)N1 (racemic),inhibition,[1],19%
CC(C)(C)C#Cc1cccc2c1C(=O)N(C1CCC(=O)NC1=O)C2=O (racemic),inhibition,[1],24%
NC(=O)c1ccc(-c2cccc3c2C(=O)N(C2CCC(=O)NC2=O)C3=O)cc1 (racemic),inhibition,[1],14%
O=C1CCC(N2C(=O)c3ccccc3C2=O)C(=O)N1 (racemic) [THALIDOMIDE],inhibition,[1],6%
same,inhibition,[2],4%
same,Activity,[3],6%
same,Activity,[4],9%
same,Activity,[5],7%
O=C1CCC(N2C(=O)c3ccc(-c4ccccc4)cc3C2=O)C(=O)N1 (racemic),inhibition,[1],12%
CC(C)Oc1ccc(-c2ccc3c(c2)C(=O)N(C2CCC(=O)NC2=O)C3=O)cc1 (racemic),inhibition,[1],59%
same,inhibition,[2],10%
same,viability at 10 µM,[6],90%
same,Activity,[7],51%
same,Activity,[3],14%
same,Activity,[4],34%
same,Activity,[5],12%
O=C1CCC(N2C(=O)c3cccc(C#Cc4ccccc4)c3C2=O)C(=O)N1 (racemic),inhibition,[1],13%
O=C1CCC(N2C(=O)c3cccc(-c4ccccc4)c3C2=O)C(=O)N1 (racemic),inhibition,[1],14%
CC(C)Cc1ccc(-c2ccc3c(c2)C(=O)N(C2CCC(=O)NC2=O)C3=O)cc1 (racemic),inhibition,[1],90%
same,inhibition,[2],5%
same,viability at 10 µM,[6],89%
same,Activity,[7],21%
same,Activity,[3],6%
same,Activity,[4],22%
same,Activity,[5],7%
N#CCCCC#Cc1ccc2c(c1)C(=O)N(C1CCC(=O)NC1=O)C2=O (racemic),inhibition,[1],12%
CC(C)Oc1ccc(-c2cccc3c2C(=O)N(C2CCC(=O)NC2=O)C3=O)cc1 (racemic),inhibition,[1],47%
same,inhibition,[2],8%
same,viability at 10 µM,[6],90%
same,Activity,[7],33%
same,Activity,[4],30%
same,Activity,[5],8%
O=C1CCC(N2C(=O)c3ccc(C#CCO)cc3C2=O)C(=O)N1 (racemic),inhibition,[1],10%
NC(=O)c1ccc(-c2ccc3c(c2)C(=O)N(C2CCC(=O)NC2=O)C3=O)cc1 (racemic),inhibition,[1],10%
O=C1CCC(N2C(=O)c3cccc(C#CCO)c3C2=O)C(=O)N1 (racemic),inhibition,[1],7%
CC(C)Cc1ccc(-c2cccc3c2C(=O)N(C2CCC(=O)NC2=O)C3=O)cc1 (racemic),inhibition,[1],86%
same,inhibition,[2],7%
same,viability at 10 µM,[6],90%
same,Activity,[7],94%
same,Activity,[4],96%
same,Activity,[5],7%
O=CC#Cc1ccc2c(c1)C(=O)N(C1CCC(=O)NC1=O)C2=O (racemic),inhibition,[1],85%
same,inhibition,[2],86%
same,inhibition,[8],5%
same,inhibition,[9],4%
same,viability at 10 µM,[6],25%
same,viability at 1 µM,[10],95%
same,viability at 0.1 µM,[11],96%
same,Activity,[3],86%
same,Activity,[12],4%
same,Activity,[5],84%
same,Activity,[13],7%
same,Activity,[14],7%
same,Activity,[15],Active
same,Activity,[16],Active
same,Activity,[17],Active
O=C1CCC(N2C(=O)c3ccc(C#Cc4ccccc4)cc3C2=O)C(=O)N1 (racemic),inhibition,[1],6%
CC(=O)c1ccc(-c2cccc3c2C(=O)N(C2CCC(=O)NC2=O)C3=O)cc1 (racemic),inhibition,[1],17%
CC(C)(O)C#Cc1cccc2c1C(=O)N(C1CCC(=O)NC1=O)C2=O (racemic),inhibition,[1],6%
CNCC#Cc1ccc2c(c1)C(=O)N(C1CCC(=O)NC1=O)C2=O (racemic),inhibition,[1],10%

# — ChEMBL document CHEMBL1159046, “New thalidomide analogues derived through Sonogashira or Suzuki reactions and their TNF expression inhibition profiles” (Bioorg Med Chem, 2010)
